Results from ChEMBL document CHEMBL4387756, “Discovery of DC_H31 as potential mutant IDH1 inhibitor through NADPH-based high throughput screening” (Bioorg Med Chem, 2019).
Calls of active or inactive are those of the source. The rule behind the calls is not given here.

How the values were obtained:
[1] = target: T1, Isocitrate dehydrogenase [NADP] cytoplasmic (Homo sapiens, UniProt O75874); assay: Inhibition of N-terminal 6-His-tagged wild type IDH1 (unknown origin) expressed in Escherichia coli BL21 cells using alpha-KG as substrate in presence of NADPH incubated for 40 mins by fluorescence assay
T1 sequence (O75874 whole entry): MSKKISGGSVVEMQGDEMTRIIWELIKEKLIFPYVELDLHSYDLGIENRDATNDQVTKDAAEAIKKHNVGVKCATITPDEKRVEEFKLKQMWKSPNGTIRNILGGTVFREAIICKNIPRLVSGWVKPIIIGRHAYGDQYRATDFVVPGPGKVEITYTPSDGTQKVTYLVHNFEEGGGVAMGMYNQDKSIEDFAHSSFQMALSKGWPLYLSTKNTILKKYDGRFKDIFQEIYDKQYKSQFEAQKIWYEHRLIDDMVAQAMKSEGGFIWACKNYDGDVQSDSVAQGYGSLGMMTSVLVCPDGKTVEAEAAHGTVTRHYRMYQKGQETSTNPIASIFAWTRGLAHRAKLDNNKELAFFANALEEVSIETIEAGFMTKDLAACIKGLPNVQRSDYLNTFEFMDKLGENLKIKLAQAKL

[2] = target: T2, Isocitrate dehydrogenase [NADP] cytoplasmic (Homo sapiens, UniProt O75874, R132H); assay: Inhibition of N-terminal 6-His-tagged IDH1 R132H mutant (unknown origin) expressed in Escherichia coli BL21 cells using alpha-KG as substrate in presence of NADPH incubated for 40 mins by fluorescence assay
T2 sequence (O75874 2-414 R132H limits assumed): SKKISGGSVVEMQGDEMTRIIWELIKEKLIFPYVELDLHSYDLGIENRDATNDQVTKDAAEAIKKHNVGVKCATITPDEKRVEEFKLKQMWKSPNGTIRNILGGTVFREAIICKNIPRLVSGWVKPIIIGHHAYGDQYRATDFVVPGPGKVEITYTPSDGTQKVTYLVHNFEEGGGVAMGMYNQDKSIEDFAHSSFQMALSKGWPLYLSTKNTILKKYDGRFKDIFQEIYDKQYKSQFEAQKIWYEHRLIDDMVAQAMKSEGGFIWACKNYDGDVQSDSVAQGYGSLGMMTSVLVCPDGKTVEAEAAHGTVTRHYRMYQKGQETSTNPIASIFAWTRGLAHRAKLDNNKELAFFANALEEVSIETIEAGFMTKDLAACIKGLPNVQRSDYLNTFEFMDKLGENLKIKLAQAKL
Method in brief: (§1)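 His-tagged-free description: E. coli BL21 expressed, affinity-purified enzyme, 100 nmol/L R132H or 20 nmol/L R132C. Remaining NADPH was read by fluorescence (ex 355/em 460 nm). Dose-response started at 50 µmol/L, seven dilution steps. IC50 is the mean of three determinations.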

[3] = target: T3, Isocitrate dehydrogenase [NADP] cytoplasmic (Homo sapiens, UniProt O75874, R132C); assay: Inhibition of N-terminal 6-His-tagged IDH1 R132C mutant (unknown origin) expressed in Escherichia coli BL21 cells using alpha-KG as substrate in presence of NADPH incubated for 40 mins by fluorescence assay; method in brief: as §1
T3 sequence (O75874 2-414 R132C limits assumed): as the sequence (O75874 2-414 R132H limits assumed) above, with H131C counted along it

[4] = system: Isocitrate dehydrogenase [NADP] cytoplasmic (Homo sapiens), O75874 [R132C]; assay: Inhibition of IDH1 R132C mutant in human HT1080 cells assessed as induction of differentiation by measuring increase in GFAP mRNA expression at 1 umol/L after 6 days by qRT-PCR analysis; assay type: cell-based
Isocitrate dehydrogenase [NADP] cytoplasmic (Homo sapiens), O75874 [R132C], sequence (O75874 whole entry R132C): as the sequence (O75874 whole entry) above, with R132C counted along it
Method in brief: (§2)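 HT1080 cells in 6-well plates were exposed to 1 µmol/L compound or DMSO for 6 days. RNA was extracted with Trizol, reverse transcribed, and SOX2 and GFAP expression measured by SYBR Green real-time PCR. Values are mean ±SD of three replicates.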

[5] = system: HT-1080; assay: Antiproliferation activity against human HT1080 cells assessed as reduction in cell viability after 72 hrs by Cell Titer-Glo luminescent assay; conditions: HT-1080, 72 h
[6] = system: U-87 MG; assay: Antiproliferation activity against human U87MG cells assessed as reduction in cell viability after 72 hrs by Cell Titer-Glo luminescent assay; assay type: functional, cell-based, U-87MG ATCC
Method in brief: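 HT1080 (endogenous IDH1-R132C) and U-87 MG cells kept in DMEM with 10% FBS and 1% penicillin/streptomycin at 37 °C, 5% CO2. Cells were seeded in 96-well plates and, after attachment, exposed to a concentration range for 72 h in triplicate with matched DMSO control. Viable fraction was read by CellTiter-Glo luminescence. IC50 came from a nonlinear curve fit.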

[7] = target: T1, Isocitrate dehydrogenase [NADP] cytoplasmic; assay: Binding affinity to N-terminal 6-His-tagged wild type IDH1 (unknown origin) expressed in BL21 cells assessed as equilibrium dissociation constant by SPR assay
Method in brief: (§3)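 Assay ran on a Biacore T200 at 25 °C in HBS (10 mmol/L HEPES pH 7.4, 150 mmol/L NaCl, 0.1% DMSO). Bacterially expressed, affinity-purified protein was diluted in 10 mmol/L sodium acetate and amine-coupled to a CM5 chip. Analyte ranged 25–0.78 µmol/L for R132H/C and 50–1.56 µmol/L for WT, flowed at 30 µL/min. Association 120 s, dissociation 150 s. KD from a steady-state model.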

[8] = target: T3, Isocitrate dehydrogenase [NADP] cytoplasmic; assay: Binding affinity to N-terminal 6-His-tagged IDH1 R132C mutant (unknown origin) expressed in BL21 cells assessed as equilibrium dissociation constant by SPR assay; method in brief: as §3
[9] = Selectivity ratio of IC50 for human HT1080 cells to IC50 for human U87MG cells; assay type: functional
[10] = system: Isocitrate dehydrogenase [NADP] cytoplasmic (Homo sapiens), O75874 [R132C]; assay: Inhibition of IDH1 R132C mutant in human HT1080 cells assessed as induction of differentiation by measuring increase in GFAP protein expression after at 0.125 to 1 umol/L 6 days by Western blot analysis; assay type: cell-based
Method in brief: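 HT1080 cells in 6-well plates received indicated concentrations or DMSO for 6 days after attachment. BCA-quantified lysates were resolved on 12% SDS-PAGE and transferred to nitrocellulose. Membranes were blocked in 5% milk, probed overnight at 4 °C with anti-GFAP and anti-GAPDH, then with HRP secondary for 2 h, and detected by ECL.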

[11] = system: Isocitrate dehydrogenase [NADP] cytoplasmic (Homo sapiens), O75874 [R132C]; assay: Inhibition of IDH1 R132C mutant in human HT1080 cells assessed as induction of differentiation by measuring decrease in SOX2 mRNA expression at 1 umol/L after 6 days by qRT-PCR analysis; assay type: cell-based; method in brief: as §2
[12] = target: T2, Isocitrate dehydrogenase [NADP] cytoplasmic; assay: Binding affinity to N-terminal 6-His-tagged IDH1 R132H mutant (unknown origin) expressed in BL21 cells assessed as equilibrium dissociation constant by SPR assay; method in brief: as §3

| SMILES | IC50 [1] [µM] | IC50 [2] [µM] | IC50 [3] [µM] | further results |
| --- | --- | --- | --- | --- |
| CCCCN1CCN(C(c2cc(C(C)(C)C)c(O)c(C(C)(C)C)c2)c2ccccn2)CC1 (stereo not drawn) | 12.8 | > 50 | 9 |  |
| CN1CCN(C(c2cc(C(C)(C)C)c(O)c(C(C)(C)C)c2)c2ccccn2)CC1 (stereo not drawn) | 50 | 3 | 4.9 |  |
| CC(C)(C)c1cc(C(SC2CCCCC2)c2ccccn2)cc(C(C)(C)C)c1O (stereo not drawn) | > 50 | > 50 | > 50 |  |
| CC(C)(C)c1cc(C(c2ccccn2)N2CCN(CC3CC3)CC2)cc(C(C)(C)C)c1O (stereo not drawn) | 31 | > 50 | 18 |  |
| CC(C)(C)c1cc(C(c2ccccn2)N2CCN(C3CCCCC3)CC2)cc(C(C)(C)C)c1O (stereo not drawn) | > 50 | > 50 | > 50 |  |
| CC(C)(C)c1cc(C(c2ccccn2)N2CCOCC2)cc(C(C)(C)C)c1O (stereo not drawn) | 43.7 | 0.41 | 2.7 | inhibition [4]: Active; IC50 [5]: 5 µM; IC50 [6]: 48.7 µM; Kd [7]: > 50 µM; Kd [8]: 0.72 µM; Ratio IC50 [9]: 10; inhibition [10]: Active; inhibition [11]: Active; Kd [12]: 3.8 µM |
| Cc1cccc(C(c2cc(C(C)(C)C)c(O)c(C(C)(C)C)c2)N2CCOCC2)n1 (stereo not drawn) | > 50 | > 50 | > 50 |  |
| Cc1ccccc1C(C(=O)NC1CCCCC1)N(C(=O)Cn1ccnc1C)c1cccc(F)c1 (stereo not drawn) |  | 0.082 |  |  |
| CC(C)(C)c1cc(C(OC2CCCCC2)c2ccccn2)cc(C(C)(C)C)c1O (stereo not drawn) | > 50 | > 50 | > 50 |  |
| CC(C)(C)c1cc(C(c2ccccn2)N2CCOCC2)cc(C(C)(C)C)c1 (stereo not drawn) | > 50 | > 50 | > 50 |  |
| CCN1CCN(C(c2cc(C(C)(C)C)c(O)c(C(C)(C)C)c2)c2ccccn2)CC1 (stereo not drawn) | 6.4 | 12 | 4.8 |  |
| CC(C)(C)c1cc(C(c2ccccn2)N2CCN(c3ccccc3)CC2)cc(C(C)(C)C)c1O (stereo not drawn) | > 50 | > 50 | > 50 |  |
| CN1CCN(C(c2cc(C(C)(C)C)cc(C(C)(C)C)c2)c2ccccn2)CC1 (stereo not drawn) | > 50 | > 50 | > 50 |  |
| CC(C)(C)c1cc(C(c2cccc(F)c2)N2CCOCC2)cc(C(C)(C)C)c1O (stereo not drawn) | > 50 | > 50 | > 50 |  |
| Cc1cccnc1C(c1cc(C(C)(C)C)c(O)c(C(C)(C)C)c1)N1CCOCC1 (stereo not drawn) | 0.8 | 20 | 4.7 |  |
| CC(C)N1CCN(C(c2cc(C(C)(C)C)c(O)c(C(C)(C)C)c2)c2ccccn2)CC1 (stereo not drawn) | 3 | 4.76 | 7 |  |
| CC(C)(C)c1cc(C(c2ccccn2)N2CCN(C(C)(C)C)CC2)cc(C(C)(C)C)c1O (stereo not drawn) | 8.5 | > 50 | 9 |  |
